Source: PMC6997517 (EBioMedicine, 2020)

Tests used:
[1] = system: TLR4 (HEK-Blue™ hTLR4 cells); experiment: SEAP activity assay; format: cell-based, human; details: LPS-stimulated; absorbance at 620 nm; n ≥ 3
In short: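 Seeded at 2 × 10^5/well (24-well) and grown overnight, then treated with a range of test-compound concentrations with or without LPS. Supernatants heat-treated at 65 °C for 10 min. SEAP (NF-κB reporter) detected with HEK-Blue detection medium.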

[2] = system: RAW264.7 cells; experiment: MTT cell viability, RAW264.7 cells; format: cell-based, murine; details: 50 μM
In short: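 MTT colourimetric viability assay. HEK-Blue hTLR4 cells (high-glucose DMEM, 10% FBS, normocin) seeded at 5 × 10^4/well. RAW264.7 cells seeded at 2 × 10^5/well. Both grown overnight before exposure to test compound.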

[3] = system: TLR4; experiment: Cytokine ELISA, LPS-stimulated RAW264.7 cells; format: cell-based, murine; details: n ≥ 3
In short: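 Murine macrophages seeded at 2 × 10^5/well (96-well) or 5 × 10^5/well (24-well) and grown overnight, then treated with test compound and LPS. After 24 h treatment, secreted IFN-β was measured by pre-coated mouse IFN-β ELISA. Mouse IL-6 and mouse TNF-α were measured by ELISA kits.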

[4] = system: TLR4; experiment: NO secretion assay, LPS-stimulated RAW264.7 cells; format: cell-based, murine; details: absorbance at 550 nm
In short: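 RAW264.7 cells seeded at 2 × 10^5/well in 96-well format and grown overnight. After treatment with test compound and LPS, nitric oxide in the culture medium was quantified with a colourimetric NO detection kit.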

[5] = system: TLR4; experiment: Intracellular NO and ROS; format: cell-based, murine; details: LPS, 50 μM TIP3
In short: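 RAW264.7 cells seeded at 1 × 10^6 per 6 cm dish and grown overnight. Stimulated with LPS and treated with test compound. Intracellular NO stained with DAF-FM and ROS with DCF-DA. Cellular fluorescence quantified by flow cytometry.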

[6] = system: TLR7/8; experiment: TNF-α secretion, R848; format: cell-based, murine; details: TIP3 at 50 μM
In short: (§1)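 RAW264.7 cells seeded at 2 × 10^5/well (96-well) or 5 × 10^5/well (24-well), grown overnight, then treated with test compound. Stimulus: poly(I:C), CpG-ODN (15), FSL-1 (16) or R848 (17). Supernatant cytokines read after 24 h by mouse ELISA kits (IFN-β, IL-6, TNF-α). Cells kept at 37 °C, 5% CO2.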

[7] = system: TLR3; experiment: Cytokine ELISA, poly; format: cell-based, murine; details: 24 h
In short: as §1

[8] = system: TLR4; experiment: Western blot, LPS-stimulated hPBMCs; format: cell-based, human
In short: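 Total protein extracted with M-PER reagent and quantified by BCA. Membranes incubated with primary antibodies overnight at 4 °C, washed in PBS/0·1% Tween 20, then HRP-conjugated secondary (1:1000) for 2 h. Bands detected by enhanced chemiluminescence, with β-actin as loading reference.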

[9] = system: TLR3; experiment: Cytokine ELISA, poly; format: cell-based, mouse; details: mBMDMs, poly(I:C)
In short: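 Bone marrow flushed from femurs and tibiae of C57BL/6J mice (6–7 weeks). Cultured in DMEM/10% FBS with M-CSF (25 ng/ml) for 3–4 days, detached with trypsin-EDTA, replated, and used 24 h later. Seeded and grown overnight, stimulated with poly(I:C) plus test compound. Secreted IFN-β measured after 24 h by mouse IFN-β ELISA.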

[10] = system: hMNCs; experiment: Cell viability, hMNCs; format: cell-based, human
[11] = system: TLR4; experiment: Cytokine ELISA, LPS-stimulated hMNCs; format: cell-based, human
In short: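 Commercial human mononuclear cells kept in RPMI 1640 (2·05 mM L-glutamine, 10% FBS, penicillin/streptomycin). Seeded at 2 × 10^5/well and grown overnight. Stimulated with LPS or poly(I:C) alongside test compound. After 24 h, supernatant IL-6 and TNF-α measured by human sandwich ELISA.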

[12] = system: CIA mice; experiment: Collagen-induced arthritis; format: in vivo, mouse (DBA/1 J)
In short: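 Male DBA/1J mice (6–7 weeks, 20–23 g) immunised at tail base with 100 μg chicken type II collagen in an equal volume of complete Freund's adjuvant (day 0), boosted day 20. Groups of n = 7. Test compound (2·5 or 10 nmol/g) or methotrexate (2 mg/kg) in saline given i.p. once daily from day 22. Body weight, paw volume and arthritis index tracked. […] (maximum 16), twice weekly.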

[13] = system: mice with IMQ-induced psoriasis-like disease; experiment: Imiquimod; format: in vivo, mouse (C57BL/6)
In short: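 C57BL/6 mice (6–7 weeks, specific-pathogen-free) given 62·5 mg of 5% imiquimod cream topically for 5 consecutive days; controls left untreated. Test compound (10 or 50 nmol/g) or PBS given daily, and methotrexate (10 μg/g) as reference, all starting 1 day before the cream. Mice killed after 5 days. Back-skin severity scored on a PASI-based scale.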

[14] = system: lupus-prone mice (MRL/lpr); experiment: SLE model, MRL/lpr mice; format: in vivo, mouse (MRL/lpr); details: 10 nmol/g i.p. daily, 20 days
[15] = PAP-TIP3 10 nmol/g, treatment started from day 35

DYDVCVCH [TIP3]
inhibition of LPS-induced SEAP activity (NF-κB) [1]: hampered the LPS-induced SEAP activity in a dose-dependent manner
cell viability / toxicity [2]: did not have any toxic effects
LPS-induced IFN-α secretion [3]: significantly prevented in vitro production of proinflammatory cytokines (TNF-α and IL-6) and IFN-α and -β in a dose-dependent manner
LPS-induced IFN-β secretion [3]: significantly prevented in vitro production of proinflammatory cytokines (TNF-α and IL-6) and IFN-α and -β in a dose-dependent manner
LPS-induced IL-6 secretion [3]: significantly prevented in vitro production of proinflammatory cytokines (TNF-α and IL-6) and IFN-α and -β in a dose-dependent manner
LPS-induced TNF-α secretion [3]: significantly prevented in vitro production of proinflammatory cytokines (TNF-α and IL-6) and IFN-α and -β in a dose-dependent manner
LPS-induced extracellular NO secretion [4]: represses the LPS-induced extracellular secretion of NO
intracellular NO ([5]; DAF-FM): significantly inhibited
intracellular ROS ([5]; DCF-DA): significantly inhibited
TNF-α secretion mediated by TLR7, TLR8 [6]: somewhat weak inhibition
poly(I:C)-induced IFN-α secretion [7]: also inhibited
poly(I:C)-induced IFN-β secretion [7]: also inhibited
poly(I:C)-induced IL-6 secretion [7]: also inhibited
TLR3-mediated TNF-α secretion ([7]; poly(I:C)): significantly diminished the TLR3-mediated TNF-α secretion in a dose-dependent manner
activation of ATF3 [8]: hindered the activation of NF-κB and ATF3
activation of NF-κB [8]: hindered the activation of NF-κB
phosphorylation of ERK [8]: inhibited the phosphorylation of MAPKs, including ERK, JNK, and p38
phosphorylation of IRF3 [8]: hindered the activation of NF-κB and ATF3 and the phosphorylation of IRF3
phosphorylation of JNK [8]: inhibited the phosphorylation of MAPKs, including ERK, JNK, and p38
phosphorylation of p38 [8]: inhibited the phosphorylation of MAPKs, including ERK, JNK, and p38
TLR3-mediated IFN-β secretion [9]: suppressed
cell viability [10]: substantial reproducible outcomes were observed in terms of cell viability
TLR4-mediated IL-6 secretion [11]: significantly inhibited
TLR4-mediated TNF-α secretion [11]: significantly inhibited
arthritis index, postarthritis phase treatment [12, 15]: significantly inhibited when compared with the CIA mice
body weight, postarthritis phase treatment [12, 15]: did not observe any significant change in body weight
paw volume, postarthritis phase treatment [12, 15]: significantly inhibited when compared with the CIA mice
loss of body weight ([12]; TIP3 10 nmol/g or MTX 2 mg/kg, i.p. daily from day 22): not observed
arthritis index ([12]; TIP3 10 nmol/g or MTX 2 mg/kg, i.p. daily from day 22, maximal score 16): significantly decreased
relative paw volume (large paw volume) ([12]; TIP3 10 nmol/g or MTX 2 mg/kg, i.p. daily from day 22, plethysmometer): TIP3 (10 nmol/g)- and MTX-injected mice did not
induction of RA (arthritic symptoms) ([12]; i.p. once a day from day 22, vs CIA mice): significantly attenuated
effect relative to MTX ([13]; TIP3 10 nmol/g vs MTX 10 μg/g): relatively weaker effect than did the MTX-treated group
spleen weight ([13]; TIP3 50 nmol/g i.p.): significantly decreasing the spleen weight (almost to the weight of normal murine spleen)
body weight ([13]; TIP3 50 nmol/g i.p., vs MTX and TIP3 10 nmol/g): underwent a weight loss as compared to the MTX- and TIP3 (10 nmol/g)-treated groups
inflammation severity of back skin ([13]; TIP3 10 or 50 nmol/g daily): reversal of inflammation severity
PASI score ([13]; TIP3 10 or 50 nmol/g i.p.): did not significantly reduce the PASI score starting from day 2
splenomegaly ([13]; TIP3 10 or 50 nmol/g i.p.): remarkably prevented splenomegaly in a dose-dependent manner
complement C4 [14]: the levels of complement components C4 and C3 were recovered
dsDNA autoantibodies ([14]; ELISA): remained low
serum C3 complement ([14]; ELISA): found to recover
urine albumin ([14]; ELISA): reduced by TIP3 treatment
lymphoid expansion and spleen volume ([14]; vs vehicle): reducing the lymphoid expansion and the spleen volume
